Measurements taken from EPA's CvTdb concentration-time database.

Experiments:
Rat [1] = assay: concentration in plasma after dosing
dog = conditions: dosed: tetrachloroethylene, 142 ppm, inhalation, duration: 4 hr, male, beagle
In short: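 Points were largely digitised from plot screenshots with WebPlotDigitizer or otherwise copied from tables, and they remain in the units each source reported. They come from published in vivo toxicokinetic studies and two structured collections. Sampling and analytical methods follow each source and were often not reported.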

Rat [2] = assay: concentration in liver after dosing; conditions: dosed: Bis 2-Chloroethoxy Methane, 20 mg/kg, iv, F344
Rat [3] = assay: concentration in plasma after dosing; conditions: 4 h; dosed: Bis 2-Chloroethoxy Methane; 40 mg/kg; iv; Male; Harlan Sprague Dawley
Rat [4] = assay: concentration in thymus after dosing; conditions: 1 h; dosed: Bis 2-Chloroethoxy Methane; 20 mg/kg; iv; Male; F344
Rat [5] = assay: concentration in heart after dosing; conditions: dosed: Bis 2-Chloroethoxy Methane, 20 mg/kg, iv
Rat [6] = assay: concentration in liver after dosing; conditions: 4 h; dosed: Bis 2-Chloroethoxy Methane; 20 mg/kg; iv; Male; F344
Rat [7] = assay: concentration in thymus after dosing; conditions: 1 h; dosed: Bis 2-Chloroethoxy Methane; 20 mg/kg; iv; Female; F344
Rat [8] = assay: concentration in thymus after dosing; conditions: dosed: Bis 2-Chloroethoxy Methane, 20 mg/kg, iv

Cc1cccc(Nc2cc(Cl)nc(SCC(=O)O)n2)c1C
concentration in plasma [ng/mL], Rat [1], Male, Sprague-Dawley
Conditions	dosed: Wyeth-14643, 1.0 mg/kg	dosed: Wyeth-14643, 2.0 mg/kg	dosed: Wyeth-14643, 5.0 mg/kg
0.25 h, iv	–	8890	–
0.25 h, oral	480	941	2340
0.5 h, iv	–	4960	–
0.5 h, oral	493	1350	3240
1 h, iv	–	2670	–
1 h, oral	548	1010	4080
2 h, iv	–	682	–
2 h, oral	373	466	1930
2.5 min, iv	–	28300	–
3 h, iv	–	253	–
3 h, oral	145	972	–
4 h, iv	–	218	–
4 h, oral	–	273	1050
5 h, oral	357	312	–
5 min, iv	–	20700	–
5 min, oral	–	270	520
6 h, oral	–	118	506
7 h, oral	124	–	–
8 h, oral	–	305	421
24 h, oral	–	–	129

O=C(O)C(Cl)(Cl)Cl [trichloroacetic acid]
dog
Conditions	amount in urine after dosing [mg]
22 h	8.68
46 h	3
70 h	1.93

ClCCOCOCCCl [Bis 2-Chloroethoxy Methane]
concentration in liver [ng/g], Rat [2]
Conditions	1 h	2 h	3 h	4 h	5 h	6 h	10 min	20 min	40 min
Female	526	65.2	–	–	–	–	1570	2310	662
Male	1620	640	121	66.5	31.1	26.2	3090	2860	4290

Conditions	concentration in liver [ng/g]	concentration in plasma [ng/mL]	concentration in thymus [ng/g]
Rat [3]	–	162	–
Rat [4]	–	–	5370
Rat [6]	161	–	–
Rat [7]	–	–	2300

Conditions	concentration in heart, Rat [5] [ng/g]	concentration in thymus, Rat [8] [ng/g]
1 h, Female, F344	1530	2600
1 h, Male, F344	1400	3100
2 h, Female, F344	338	712
2 h, Male, F344	466	783
3 h, Female, F344	123	199
3 h, Male, F344	179	305
4 h, Female, F344	53.5	52.4
4 h, Male, F344	57.5	72.9
5 h, Female, F344	38.7	62.4
5 h, Male, F344	47.8	77.9
6 h, Female, F344	31.7	48.8
6 h, Male, F344	31.5	29.6
7 h, Female, F344	–	26.6
7 h, Male, F344	21.1	36
8 h, Female, F344	–	16.4
8 h, Female, Harlan Sprague-Dawley	13.3	18.1
10 min, Female, F344	11300	33300
10 min, Male, F344	12200	66700
20 min, Female, F344	6050	22300
20 min, Male, F344	6780	13900
40 min, Female, F344	4450	12400
40 min, Male, F344	7060	7360

concentration in plasma [ng/mL], Rat [1], dosed: Bis 2-Chloroethoxy Methane, iv
Conditions	Female	Male
1 h, 20 mg/kg, F344	1380	1400
1 h, 40 mg/kg, Harlan Sprague Dawley	–	3850
2 h, 20 mg/kg, F344	202	336
2 h, 40 mg/kg, Harlan Sprague Dawley	–	648
3 h, 20 mg/kg, F344	82.8	119
3 h, 40 mg/kg, Harlan Sprague Dawley	–	333
4 h, 20 mg/kg, F344	79	117
4 h, 40 mg/kg, Harlan Sprague Dawley	–	139
5 h, 20 mg/kg, F344	25.4	32.6
5.333 h, 40 mg/kg, Harlan Sprague Dawley	–	74.6
6 h, 20 mg/kg, F344	10.2	28
6.667 h, 40 mg/kg, Harlan Sprague Dawley	–	45.9
7 h, 20 mg/kg, F344	–	16
8 h, 20 mg/kg, Harlan Sprague-Dawley	11.2	–
8 h, 40 mg/kg, Harlan Sprague Dawley	–	15.7
10 min, 20 mg/kg, F344	9580	10400
10 min, 40 mg/kg, Harlan Sprague Dawley	–	23400
20 min, 20 mg/kg, F344	5400	4840
20 min, 40 mg/kg, Harlan Sprague Dawley	–	10200
40 min, 20 mg/kg, F344	2110	2640
40 min, 40 mg/kg, Harlan Sprague Dawley	–	7610
